# NS3 helicase inh – inhibitors of Hepatitis C virus NS3 helicase; NS3 helicase DNA unwinding, Cy5 molecular beacon fluorescence; inhibition, % at 10.9 µM; hit rate 0.56% among 290,000;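 active = inhibition above the mean of all tested compounds plus 3 SD, set per campaign, cut at about 35% in these data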;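 also: 0% = DMSO wells and 100% = thioflavine S control wells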
#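 Assay system – hepatitis C virus NS3 helicase domain fragment enzyme · Buffer or medium – MOPS pH 6.5, MgCl2, DTT, Tween20, BSA · Reagent – Cy5/quencher beacon DNA duplex and ATP to start · Compound – single 10.9 µM dose · Timing – 1 h at 25 °C · Technique – Cy5 beacon fluorescence read at start and 1 h · Measure – % inhibition of unwinding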
# HSF-1 act – increases HSF-1 driven luciferase reporter signal. hit rate 1.7% among 300,000. AID 504408. NIH3T3-HGL HSF-1 luciferase reporter, MG132, 8 h; 100% = twice DMSO control signal. activation, % at 9 µM;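 active = mean replicate activation of at least 50% with a set share of replicates each reaching 50%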;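 also: 0% = median of the neutral control wells and 100% = twice that signal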
# HSP90 refold inh – HSP90 refolding inhibition in rabbit reticulocyte lysate. luciferase refolding luminescence, 3 h. inhibition, % at 5.6 µM. hit rate 0.91% among 290,000;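 active = inhibition above the screen-wide mean plus 3 SD, computed separately per campaign, cut at about 16% in these data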;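 also: 0% = DMSO wells and 100% = 60 µM geldanamycin wells; inhibitors lower the luminescence because luciferase stays unfolded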
# HSF1 inh – HSF1 inhibition; hit rate 0.77% among 300,000; activity change, negative = inhibition, % at 7.5 µM (by protocol); NIH3T3-HGL HSE-luciferase, MG132-induced, luminescence 8 h; hits give low values;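 active = more than half of replicate wells show activity change below -50%, luminescence cut by over half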;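 also: luciferase reports HSF-1 transcriptional activity via heat shock element; 0% = median of DMSO wells and -100% = zero luminescence signal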
# core dimer inh – blocks dimerization of HCV core protein. hit rate 0.33% among 300,000. inhibition, % at 5 µM. TR-FRET GST/Flag-core106 dimerization, 1536-well;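 active = inhibition above the mean of all tested compounds plus 3 SD, set per screening campaign, cut at about 45% in these data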
#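 Assay system: GST-tagged and Flag-tagged HCV core protein residues 1-106 / Times: compound-protein-antibody incubation 4 h at 22.5 °C / Signal: time-resolved FRET, ex 340 nm, em 617 and 671 nm / Evaluation: % inhibition based on acceptor/donor emission ratio / Benchmarks: wells lacking GST-core106 and wells with excess unlabelled core106 / Repeats: singlicate, one well per compound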
# DNA FID counter – fluorescent intercalator displacement, NS3 helicase counter-screen; DNA fluorescent intercalator displacement, fluorescence; hit rate 0.17% among 290,000; inhibition, % at 7.9 µM; AID 1845; in the data active = inhibition above about 37%;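 also: 0% = vehicle and 100% = reference compound; higher means more ethidium bromide displaced from hairpin DNA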
# An asterisk follows results filed as active; · = no result shown. In the library only some 3.9% were active in any assay of this set; here they are far more common.
SMILES,NS3 helicase inh,HSF-1 act,HSP90 refold inh,HSF1 inh,core dimer inh,DNA FID counter
N#C/C(=C(/O)CCl)c1nc2ccccc2[nH]1,6,13,-3,5,11,2
NC(=O)c1cc2cc(Cl)ccc2oc1=Nc1cccc(C(F)(F)F)c1,-1,0,0,-2,17,-5
O=C(Nc1ccccc1)Nc1nnc(-c2ccccc2)o1,-5,-13,1,-7,-4,-3
C=Cc1cccc(NC(=O)COc2ccccc2)c1,2,57*,-3,23,-3,-7
Cc1ccc(/C=c2\s/c(=C(/C#N)C(=O)N3CCCC3)n(Cc3ccco3)c2=O)s1,27,90*,12,50,24,-26
Cc1ccc(C(=O)COC(=O)c2ccc(O)cc2)cc1,0,122*,-4,58,-5,-5
Oc1ccc(/C=N/N(c2ccccc2)c2ccccc2)cc1O,-6,83*,0,33,16,-4
O=C(COC(=O)c1ccccc1Nc1cccc(C(F)(F)F)c1)NCc1ccco1,25,34,1,8,64*,-9
NC(=O)c1ccsc1NC(=O)COC(=O)Cc1cccc2ccccc12,-4,-1,8,-4,11,-10
Cc1ccc(Nc2cc(C)nn2-c2nc(C)cc(C)n2)cc1,5,-23,3,-1,-58,-22
COc1cccc(/C=N/Nc2nnc(C)n2N)c1O,-15,68*,3,39,-2,-12
CC1CCN(c2oc(-c3cccc4ccccc34)nc2C#N)CC1,4,29,0,3,4,-2
Cc1cc(Nc2nn(C)c(N)c2C#N)ccc1F,4,22,0,-2,-2,2
CCOC(=O)c1c(NC(=O)c2cccs2)sc2c1CCCC2,9,9,7,-5,-5,-12
COc1cc(=O)n(C)c2c(OCC3OC(C)(C)OC3(C)C)cccc12 (centres undefined),-1,18,-2,0,-3,-34
CCN(CC)c1ccc(/C=N/NC(=O)C(O)(c2ccccc2)c2ccccc2)o1,30,281*,-1,164,36,-31
COc1ccccc1CN1CC(C(=O)NCCc2ncccc2C)CCC1=O (centres undefined),-1,79*,-2,31,·,-16
Cc1cccc(-n2ncc3c(NCc4cccnc4)ncnc32)c1,·,31,·,25,4,·
CC(=O)/C(=N/Nc1ccc(Br)cc1)N1CCCc2ccccc21,-1,57*,0,22,5,-12
CCOC(=O)N1CCC(NC(=S)Nc2ccc3nc(N4CCN(CC)CC4)cc(C)c3c2)CC1,-9,15,-2,7,1,16
Cc1ccnc(NS(=O)(=O)c2ccc(NC(=O)c3ccc([N+](=O)[O-])s3)cc2)n1,1,-4,-1,1,0,-3
Cc1cc(C)n(CCC(=O)Nc2cccc(F)c2)n1,-9,4,3,1,0,-2
CC(C)c1ccc(C(=O)NCCCN2CCOCC2)cc1,-3,11,-1,-5,-7,7
CCN(Cc1ccncc1)Cc1nc(-c2ccc(C(=O)OC)cc2)no1,10,0,0,5,0,-21
O=C(NC(Cc1c[nH]c2ccccc12)C(=O)N/N=C/c1ccc(Cl)cc1)c1cccs1 (centres undefined),-2,-6,2,3,17,-10
Cc1ccc2c(c1)c1c3n2CC(=C2C(=O)OC(C)(C)OC2=O)NC3CCC1 (centres undefined),6,18,0,0,46*,-6
O=C(Nc1ccc(S(=O)(=O)Nc2ncccn2)cc1)c1ccccc1Br,6,10,-1,-4,-8,-5
COc1cccc(CNC(=O)CN2CCC(c3nc4ccc(C)cc4[nH]3)CC2)c1,-10,-41,-2,-40,-2,0
Nc1c(C(=O)c2ccc(Br)cc2)oc2ccccc12,-5,5,-1,-1,-4,0
O=C(CNc1cccc2ccccc12)N/N=C/c1ccc([N+](=O)[O-])cc1,-7,77*,3,31,1,10
